Most compounds without a hit are left out; they make up all but 2.6% or so of the library.
Platelet DG rel – inhibitors of platelet dense granule secretion, primary screen, cell-based, MLPCN, human platelets | human platelet-rich plasma, SFLLRN dense granule ATP release, luminescence | inhibition, %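 (compounds screened at 7.5 µM in platelet-rich plasma)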 | actives 0.22% (n = 300,000);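 active = mean replicate score, as percent of positive control, at or above 50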
SENP6 block – SENP6 protease inhibitors, primary screen, biochemical, luminescence, uHTS | Recombinant SENP6 catalytic domain, aminoluciferin luminescence | inhibition, % at 10 µM | actives 1.8% (n = 330,000);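 active = inhibition above about 50% at the single tested dose, limit read from the data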;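 also: plate controls were DMSO wells with enzyme for no effect and DMSO wells lacking enzyme for full effect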
SENP7 block – SENP7 protease inhibitors, primary screen, biochemical, luminescence, uHTS | Sentrin-specific protease 7 (Homo sapiens), Q9BQF6 | recombinant SENP7, Z-RLRGG-aminoluciferin luminescence, 40 min | inhibition, % at 5 µM | actives 1.5% (n = 330,000);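 active = inhibition above about 50% at the single test dose, limit read from the data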;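 also: plate controls were DMSO with enzyme for no effect and no enzyme buffer wells for full effect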
Target sequence (Q9BQF6 706-1050 limits assumed): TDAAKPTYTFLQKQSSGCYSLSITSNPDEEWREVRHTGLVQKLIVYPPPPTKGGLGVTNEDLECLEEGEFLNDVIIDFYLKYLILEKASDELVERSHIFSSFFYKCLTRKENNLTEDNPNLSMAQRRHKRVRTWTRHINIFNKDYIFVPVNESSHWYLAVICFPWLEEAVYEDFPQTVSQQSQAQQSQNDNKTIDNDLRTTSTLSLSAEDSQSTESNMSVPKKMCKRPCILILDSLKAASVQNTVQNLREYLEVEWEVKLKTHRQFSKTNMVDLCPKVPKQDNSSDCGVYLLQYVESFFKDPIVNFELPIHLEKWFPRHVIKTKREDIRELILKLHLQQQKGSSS
SENP8 block-1 – human SENP8 protease inhibitors, primary screen, biochemical, fluorescence, Nedd8 protein substrate, uHTS. Sentrin-specific protease 8 (Homo sapiens), Q96LD8. recombinant SENP8. inhibition, % at 20 µM. actives 0.64% (n = 360,000). AID 602440, 2012; in the data active = inhibition mostly above about 40%, no sharp cut-off; inactive = mostly below about 27%
SENP1 FRET inh – human SENP1 catalytic domain inhibitors, primary screen, biochemical, FRET, uHTS. Sentrin-specific protease 1 (Homo sapiens), Q9P0U3. recombinant SENP1 catalytic domain, CyPet-SUMO1-YPet FRET cleavage. inhibition, % at 10 µM. actives 0.21% (n = 360,000). AID 624204, 2012;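 active = inhibition at least 30% at 10 µM, raw YFP signal under a set limit, fluorescence ratio 0.5 to 1.5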;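 also: 0% = enzyme with DMSO and 100% = no enzyme wells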
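Test system: hSENP1 catalytic domain, recombinant; Amount: 20 pM final SENP1 enzyme; Medium: Tris pH 8 buffer plus EDTA, NaCl, BME, BSA, NP40, catalase; Schedule: 50 min enzyme reaction, room temperature, light-protected; Technique: FRET fluorescence in CFP and YFP emission channels; Controls: no-enzyme wells low, DMSO-plus-enzyme wells high control.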
SENP8 block-2 – SENP8 protease inhibitors, primary screen, biochemical, luminescence; purified SENP8, Z-RLRGG-aminoluciferin cleavage; AID 2540, 2010; actives 1.2% (n = 330,000); inhibition, % at 10 µM; Sentrin-specific protease 8 (Homo sapiens), Q96LD8; in the data active = inhibition above about 50%
SENP8 conf – SENP8 protease inhibitors, retest, confirmation, biochemical, luminescence, single concentration; actives 40% (n = 6,200); shares compounds with SENP7 block; Recombinant SENP8, Z-RLRGG-aminoluciferin luminescence, 60 min; inhibition, % at 12.5 µM;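 active = mean inhibition across replicates above about 50%, limit read from the data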
SENP6 conf – SENP6 protease inhibitors, confirmation, biochemical, luminescence, single concentration; actives 58% (n = 6,200); shares compounds with SENP7 block; recombinant SENP6, Z-RLRGG-aminoluciferin luminescence; inhibition, % at 12.5 µM; AID 488915, 2010
SENP7 conf – SENP7 protease inhibitors, retest, confirmation, biochemical, luminescence, single concentration; shares compounds with SENP7 block; recombinant SENP7, Z-RLRGG-aminoluciferin luminescence, 40 min; inhibition, % at 12.5 µM; actives 69% (n = 6,200)
Casp3 SENP sel – caspase-3 protease inhibitors, confirmation, selectivity assay for SENP inhibitor project, biochemical, single concentration | shares compounds with SENP7 block | actives 60% (n = 6,200) | inhibition, % at 12.5 µM | AID 488918, 2010 | purified caspase-3, Z-DEVD-aminoluciferin luminescence, 60 min;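 active = mean inhibition above about 50%, limit read from the data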;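 also: plate controls were enzyme with DMSO for no effect and wells without caspase-3 for full effect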
Luc interf – interferes with luciferase luminescence in SENP counter-screen | shares compounds with SENP7 block | Pre-incubated SENP8/Z-RLRGG-aminoluciferin, luciferase luminescence interference | inhibition, % at 12.5 µM | actives 39% (n = 6,200);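 active = mean inhibition above about 50% when retested at one dose, limit read from the data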;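 also: plate controls were DMSO wells with completed reaction for no effect and substrate without enzyme for full effect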
Starred values were filed as active, the others as inactive; . = no result given.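 The calls were made as follows, unless noted: active = mean inhibition above about 50% in the one-dose retest (limit read from the data); inactive = the rest.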

SMILES | Platelet DG rel | SENP6 block | SENP7 block | SENP8 block-1 | SENP1 FRET inh | SENP8 block-2 | SENP8 conf | SENP6 conf | SENP7 conf | Casp3 SENP sel | Luc interf
N#Cc1ccc(CN2CCN(C(=O)CN3C(=O)NC4(CCCC4)C3=O)CC2)cc1 | . | -9.7 | -6.8 | -6.5 | 0.1 | -4.4 | . | . | . | . | .
CC1CCCC(C)N1C(=O)CSc1nc(N)c(-c2ccccc2)c(=O)[nH]1 (stereo unspecified) | -3.2 | 6.6 | 86.6* | 6.6 | 0.1 | 6.6 | 4.4 | 4.2 | 0.9 | 0.6 | 1.0
Cc1cc(C(=O)COC(=O)c2ccc(F)cc2F)c(C)n1C1CC1 | . | 63.6* | 43.3 | 11.8 | 0.7 | 49.6 | -1.3 | -13.5 | 33.0 | 13.9 | -3.1
O=[N+]([O-])c1cc(Cl)ccc1N1CCCC1 | 0.5 | -0.9 | 4.7 | 13.7 | -0.2 | -0.6 | . | . | . | . | .
CC1=NN(C(N)=S)C(=O)C1N=Nc1cccc(Cl)c1C (stereo unspecified) | -5.8 | 93.8* | 59.2* | 14.8 | 1.5 | 84.5* | 94.7* | 94.3* | 100.0* | 88.0* | 83.1*
CCOC(=O)N1CCc2cc(OC)c(OC)c3c2c1cc1cc(OC)c(OC)cc13 | . | . | . | -483.8 | -42.1 | . | . | . | . | . | .
CCc1ccc(-n2nc3cc(C)c(N)cc3n2)cc1 | 4.6 | 68.7* | -16.2 | -434.1 | -46.0 | 48.9 | 72.8* | 75.6* | 96.7* | 68.7* | 29.6
C/C(=N/OCc1ccc(Br)cc1)c1ccccn1 | 4.3 | -6.3 | 90.9* | 30.6 | 2.1 | 81.9* | 3.7 | 87.8* | 99.5* | 75.1* | 49.1
CCCC(C)C(=O)Nc1ccc(Cl)cc1Cl (stereo unspecified) | 12.4 | 2.9 | -1.0 | 9.5 | 0.7 | -5.4 | . | . | . | . | .
Cc1ccc(S(=O)(=O)NCC(=O)OCC(=O)NCc2ccco2)cc1 | . | -21.7 | -0.2 | 6.8 | -1.6 | 11.8 | . | . | . | . | .
COc1ccc2cc1Oc1ccc(cc1)C[C@H]1c3c(cc(OC)c4c3Oc3c(ccc5c3[C@H](C2)N(C)CC5)O4)CCN1C | . | -21.5 | 2.9 | 13.0 | 3.4 | -5.6 | . | . | . | . | .
Cc1[nH]n(C(N)=S)c(=O)c1N=Nc1ccc(Br)cc1 | -3.5 | 92.8* | 82.3* | 27.9 | 4.7 | 91.6* | -8.1 | 10.1 | 20.4 | 26.3 | -1.6
COc1ccc(C2/C(=C(/O)c3ccc(Br)cc3)C(=O)C(=O)N2C)cc1OC (stereo unspecified) | 10.5 | 6.5 | 58.0* | 12.2 | 2.2 | -4.8 | 4.5 | 5.3 | 0.4 | -0.2 | 1.3
O=c1oc(C2(O)CCCCC2)cc2ccc(-c3ccc4[nH]ccc4c3)cc12 | . | 12.3 | 53.3* | -359.8 | -0.9 | 10.0 | -12.5 | -3.7 | -4.8 | 4.8 | 0.9
O=[N+]([O-])c1ccc2nc(-c3ccccc3)[nH]c2c1 | 9.8 | 81.6* | 84.7* | 15.5 | 2.3 | 78.9* | 5.7 | 80.7* | 95.1* | 82.6* | 82.3*
O=C(/C=C/c1cccc(O)c1)c1ccc(N2CCOCC2)cc1 | 14.8 | 78.4* | 73.5* | -17.5 | -3.1 | 35.1 | -34.2 | -23.0 | -15.5 | 1.0 | 50.9*
